Assay results gathered from unrelated publications.
Target: Microtubule-associated serine/threonine-protein kinase 1 (MAST1, Homo sapiens, UniProt Q9Y2H9)

The remaining binding of N[C@@H]1CCN(c2nccc(-c3cnn4ncccc34)n2)C1 is reported as 100% (binding; 1 µM).
CCN1CCN(Cc2ccc(C(=O)Nc3ccc(C)c(Oc4ccc5c(c4)CC(=O)N5)c3)cc2C(F)(F)F)CC1 has a remaining binding of 100% (binding; competition with immobilised ligand; 1 µM).
CN(C)c1nccc(-c2cnn3ncccc23)n1 has a remaining binding of 76% (binding; 1 µM).
O=c1nc(-c2ccccn2)sc2ccccc12 gave a remaining binding of 73% (binding; competition with immobilised ligand; 1 µM).
COc1cnc(Nc2cccc(S(N)(=O)=O)c2)nc1N1CCN(c2ccccc2)C(=O)C1 gave a remaining binding of 100% (binding; competition with immobilised ligand; 1 µM).
With O=C(NCC1CCOCC1)c1n[nH]cc1NC(=O)c1c(F)cccc1F the remaining binding was 51% (binding; competition with immobilised ligand; 1 µM).
The remaining binding of Cc1cnc(Nc2ccc(C(=O)N3CCC(N4CCCC4)CC3)cc2)nc1-c1cc2ccccc2s1 is reported as 55% (binding; competition with immobilised ligand; 1 µM).
The remaining binding of Cc1c(NC(=O)c2cc(C(N)=O)nc3cc(F)ccc23)c(C(F)(F)F)nn1Cc1ccc(C#N)cc1 is reported as 77% (cell-free assay; competition with immobilised ligand; 1 µM).
With COc1ccnn2ncc(-c3ccnc(N(C)C)n3)c12 the remaining binding was 99% (binding; 1 µM).
Cc1cc(-n2nc(Cc3cc(F)cc(C(F)(F)F)c3)nc2C)ccc1C(N)=O gave a remaining binding of 100% (cell-free assay; competition with immobilised ligand; 1 µM).
F[C@@H]1CCN(c2nccc(-c3cnn4ncccc34)n2)C1 gave a remaining binding of 100% (binding; 1 µM).
COc1ncc2cc3ccccc3nc2c1C#N has a remaining binding of 98% (cell-free assay; competition with immobilised ligand; 5 µM).
For Cc1cnn2ncc(-c3ccnc(N(C)C)n3)c2c1, the remaining binding was 100% (binding; 1 µM).
The remaining binding of FC(F)(F)Oc1cccc(-c2cnc3ccc(-c4ccncc4)nn23)c1 is reported as 51% (cell-free assay; competition with immobilised ligand; 5 µM).
The remaining binding of C[C@@H]1CCN(c2nccc(-c3cnn4ncccc34)n2)C1 is reported as 100% (binding; 1 µM).
COc1ccc2c(c1)O[C@H](c1ccc(OC)c(OC)c1)C[C@@H]2NC(=O)C1(c2ccc3c(c2)OC(F)(F)O3)CC1 gave a remaining binding of 100% (cell-free assay; competition with immobilised ligand; 1 µM).
The remaining binding of O=C(NCCCN1CCOCC1)c1ccc(Nc2nccc(-c3cc4ccccc4s3)n2)cc1 is reported as 78% (binding; competition with immobilised ligand; 1 µM).
CC(=O)C1=C(C)N(c2cccc(C(F)(F)F)c2)C(=O)N[C@@H]1c1ccc(C#N)nc1 has a remaining binding of 96.9% (cell-free assay; competition with immobilised ligand; 1 µM).
O=C(NCCCN1CCOCC1)c1ccc(Nc2ncc(Cl)c(-c3ccc(Cl)s3)n2)cc1 gave a remaining binding of 63% (binding; competition with immobilised ligand; 1 µM).
The remaining binding of CS(=O)(=O)N1CCCC(NC(=O)[C@H](CCC2CCCCC2)NC(=O)c2ccc(CNc3ncnc4c3nnn4-c3ccccc3)cc2)C1 (stereo partly drawn) is reported as 100% (cell-free assay; competition with immobilised ligand; 0.1 µM).
CNC(=O)[C@@H]1CC[C@@H](n2c(-c3ccc4cnccc4c3)nc3ccc(C(=O)NCc4cccc(C(N)=O)c4)cc32)C1 gave a remaining binding of 100% (binding; competition with immobilised ligand; 1 µM).
